Assay results as given in ChEMBL document CHEMBL4428057, “Discovery, Synthesis, and Evaluation of 2,4-Diaminoquinazolines as a Novel Class of Pancreatic β-Cell-Protective Agents against Endoplasmic Reticulum (ER) Stress” (J Med Chem, 2016).
Calls of active or inactive are those of the source. The calls are words filed in the database; no cut-off is given here.

Legend:
INS1 [1] = test: Protection against tunicamycin induced endoplasmic reticulum stress in rat INS-1 cells assessed as increase in cell viability after 3 days by CellTiter-Glo assay; type: functional, cell-based; conditions: INS1, 72 h
Summary of the method: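 INS-1 cells at 3×10^3/well (384-well) co-treated with Tm 0.1 µg/mL and compound for 72 h; CellTiter-Glo ATP luminescence. Activity is % rescue, with Tm alone = 0% and DMSO without Tm = 100%. EC50 from ten 2-fold serial dilutions by curve fit; triplicate.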

INS1 [2] = test: Reversal of tunicamycin-induced suppression of MafA mRNA levels in rat INS-1 cells at 20 uM after 24 hrs by qRT-PCR method; type: functional, cell-based
Summary of the method: (§1)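 INS-1 cells (4×10^5/well, 6-well plates) given Tm 0.1 µg/mL ± compound 20 µM or DMSO for 24 h. INS1, INS2, PDX1 and MafA mRNA measured by qRT-PCR with rat primers. Means of 3 replicate wells, representative of 3 independent experiments; SD.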

[3] = molecular target: T1, Eukaryotic translation initiation factor 2-alpha kinase 3 (Rattus norvegicus) (UniProt Q9Z1Z1); test: Inhibition of PERK pathway in rat INS-1 cells assessed as reduction in tunicamycin induced CHOP protein levels at 20 uM after 2 to 24 hrs by Western blot analysis; type: cell-based
T1 sequence (whole entry): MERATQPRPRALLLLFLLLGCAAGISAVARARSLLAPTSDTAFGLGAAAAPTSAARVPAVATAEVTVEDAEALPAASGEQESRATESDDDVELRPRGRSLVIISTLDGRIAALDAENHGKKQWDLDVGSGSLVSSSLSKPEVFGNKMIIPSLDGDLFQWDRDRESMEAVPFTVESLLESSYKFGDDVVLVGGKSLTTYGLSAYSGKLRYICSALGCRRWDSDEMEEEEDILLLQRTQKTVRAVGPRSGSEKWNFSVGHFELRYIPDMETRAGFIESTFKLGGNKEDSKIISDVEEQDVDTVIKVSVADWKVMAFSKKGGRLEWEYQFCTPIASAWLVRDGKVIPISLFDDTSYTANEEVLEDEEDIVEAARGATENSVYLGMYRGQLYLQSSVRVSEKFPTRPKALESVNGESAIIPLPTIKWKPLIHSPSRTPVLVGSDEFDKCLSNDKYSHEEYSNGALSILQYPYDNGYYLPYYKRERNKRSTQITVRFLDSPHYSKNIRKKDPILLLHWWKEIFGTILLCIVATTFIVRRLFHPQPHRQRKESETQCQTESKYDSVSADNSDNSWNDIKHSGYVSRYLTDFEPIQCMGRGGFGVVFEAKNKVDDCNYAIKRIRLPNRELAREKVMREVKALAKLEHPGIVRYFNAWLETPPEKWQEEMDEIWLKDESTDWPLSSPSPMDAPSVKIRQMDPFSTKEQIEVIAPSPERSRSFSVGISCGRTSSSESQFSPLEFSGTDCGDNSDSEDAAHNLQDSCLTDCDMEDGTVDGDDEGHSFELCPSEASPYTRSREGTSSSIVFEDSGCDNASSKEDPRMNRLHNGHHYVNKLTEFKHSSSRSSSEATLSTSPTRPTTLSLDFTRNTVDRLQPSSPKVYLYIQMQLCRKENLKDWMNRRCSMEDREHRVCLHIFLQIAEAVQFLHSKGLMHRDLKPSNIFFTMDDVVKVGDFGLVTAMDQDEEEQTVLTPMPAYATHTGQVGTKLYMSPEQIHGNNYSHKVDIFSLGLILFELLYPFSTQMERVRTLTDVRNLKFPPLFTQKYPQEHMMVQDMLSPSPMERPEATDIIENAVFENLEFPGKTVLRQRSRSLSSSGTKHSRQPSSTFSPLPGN
Summary of the method: (§2)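 Western blots of INS-1 cells (8×10^5/60-mm dish) treated with Tm 0.1 µg/mL ± compound 20 µM or DMSO for the indicated times. Lysates with EDTA and phosphatase inhibitors; 20 µg protein on 7% SDS-PAGE, PVDF. Primary antibodies at 1:1000 against ATF4, CHOP, cleaved caspase 3 or PARP; α-tubulin loading control; HRP secondaries. Representative of 3 experiments.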

Rattus norvegicus = species on record: Rattus norvegicus; test: Inhibition of IRE1alpha in rat INS-1 cells assessed as suppression of tunicamycin induced spliced XBP1 mRNA levels in at 20 uM after 4 to 24 hrs by agarose gel electrophoresis based RT-PCR method; type: cell-based
Summary of the method: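 Total XBP1 mRNA amplified by RT-PCR from INS-1 cells treated with Tm 0.1 µg/mL ± compound 20 µM or DMSO for the indicated times. Unspliced and spliced forms resolved on agarose gel; cyclophilin A as internal control. Representative of 3 independent experiments.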

INS1 [4] = test: Protection against tunicamycin induced endoplasmic reticulum stress in rat INS-1 cells assessed as increase in cell viability at 5 uM after 72 hrs by CellTiter-Glo assay; type: functional, cell-based
Pancreatic beta cell = test: Suppression of tunicamycin impaired glucose-stimulated insulin secretion in human Beta cells at 10 to 20 uM preincubated for 48 hrs followed by glucose addition for 1 hr by ELISA; type: functional, cell-based
Summary of the method: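 Human islets (50 of equal size) in 96-well plates given Tm 1 µg/mL plus compound for 48 h, preincubated 1 h in KRBH (pH 7.4) with 2.5 mM glucose, then stimulated 1 h with 2.5 or 20 mM glucose. Secreted insulin by human insulin ELISA, normalized to total protein by Bradford.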

INS1 [5] = test: Protection against tunicamycin induced endoplasmic reticulum stress in rat INS-1 cells assessed as increase in cell viability at 2.5 to 20 uM after 72 hrs by MTT assay; type: functional, cell-based
Summary of the method: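 INS-1 cells at 3×10^3/well in 384-well plates treated with Tm 0.1 µg/mL ± compound or DMSO for 72 h. MTT reagent for 3 h at 37 °C, crystal-dissolving solution for 4 h, absorbance at 570 nm. Means of 3 replicate wells, representative of 3 experiments, SD.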

Beta-TC6 = test: Protection against tunicamycin induced endoplasmic reticulum stress in mouse BetaTC6 cells assessed as increase in cell viability after 72 hrs by CellTiter-Glo assay; type: functional, cell-based
Summary of the method: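 βTC6 cells (DMEM, 15% FBS) seeded at 3×10^3/well in 384-well plates with Tm 0.25 µg/mL ± compound or DMSO for 72 h. Viability by CellTiter-Glo (ATP luminescence) or MTT: 3 h with reagent at 37 °C, then 4 h with crystal-dissolving solution, absorbance at 570 nm. 3 replicate wells, 3 experiments.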

INS1 [6] = test: Suppression of tunicamycin impaired glucose-stimulated insulin secretion in rat INS-1 cells at 10 to 20 uM preincubated for 24 hrs followed by 25 mM glucose addition for 1 hr by ELISA; type: functional, cell-based
Summary of the method: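 INS-1 cells in 96-well plates given Tm 0.1 µg/mL plus compound for 24 h, preincubated 1 h in KRBH (pH 7.4, 2% BSA) with 2.5 mM glucose, then 1 h in 2.5 or 25 mM glucose. Secreted insulin by ELISA, corrected for total protein (Bradford); 2.5 mM glucose without Tm set to 1.0.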

INS1 [7] = test: Reversal of tunicamycin suppressed INS2 mRNA levels in rat INS-1 cells at 20 uM after 24 hrs by qRT-PCR method; type: functional, cell-based; summary of the method: as §1
INS1 [8] = test: Reversal of tunicamycin induced caspase-3 cleavage in rat INS-1 cells at 20 uM after 2 to 24 hrs by Western blot analysis; type: functional, cell-based; summary of the method: as §2

Which EC50 (INS1 [1]) does the source give for `COc1ccc(CNc2nc(N3CCCCC3CO)nc3ccccc23)cc1` (racemic) here?
Its EC50 is 560 nM.

What about the Activity (INS1 [2]) of the same compound?
Its Activity is “Active”.

And the inhibition [3]?
Its inhibition is “Active”.

What about the inhibition (Rattus norvegicus) of the same compound?
The inhibition was “Active”.

And the Activity (INS1 [4])?
The Activity was “Active”.

And the Activity (Pancreatic beta cell)?
Its Activity is “Active”.

And the Activity (INS1 [5])?
The Activity was “Active”.

And the Activity (Beta-TC6)?
Its Activity is “Dose-dependent effect”.

What about the Activity (INS1 [6]) of the same compound?
Its Activity is “Active”.

What about the Activity (INS1 [7]) of the same compound?
The Activity was “Active”.

What about the Activity (INS1 [8]) of the same compound?
Its Activity is “Active”.
